{"source": "paper PMC6368469", "about": "(Journal of clinical pharmacology, 2018)", "key": {"[1]": {"assay": "Umbilical cord blood and maternal plasma concentrations at delivery", "type": "in vivo, human", "conditions": "15 patients, detection limit 0.039 μg/mL; for Detected in maternal plasma samples: number of samples at delivery; for Detected in cord plasma samples: number of samples"}, "[2]": {"type": "in vivo, human", "conditions": "for Cmax / Cmin / AUC(0-t): plasma; for Cl/F: dose/AUC0–12"}, "[3]": {"assay": "Stability in stored plasma", "type": "in vitro ADME", "conditions": "plasma stored at −20°C", "in_short": "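Human plasma from study participants, stored at −20°C. Test compound and its metabolite were quantified together by reversed-phase HPLC-UV after acetonitrile protein precipitation. Supernatant was injected onto a C-18 column and eluted isocratically with 10mM potassium phosphate pH 4.2:ACN (62:38 v/v) at 1.2 mL/min. Detection was at 206 nm, with a detection limit of 0.039 μg/mL. Validation QC samples spanned multiple concentrations.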"}, "[4]": {"assay": "Clinical and laboratory safety monitoring of mothers and infants", "type": "in vivo, human"}, "HIV": {"system": "HIV", "conditions": "cited from earlier work"}, "[5]": {"conditions": "cited from earlier work"}, "[6]": {"conditions": "cited from earlier work", "remark": "listed apart in the source"}, "[7]": {"conditions": "1875mg BID 3rd trimester vs 1250mg BID postpartum, (90% CI)"}, "[8]": {"conditions": "3rd trimester, nelfinavir 1875mg BID, median (IQR), n = 18"}, "[9]": {"conditions": "postpartum, nelfinavir 1250mg BID, median (IQR), n=16"}, "[10]": {"conditions": "1875mg BID 3rd trimester vs 1250mg BID postpartum, (90% CI), listed as Nelfinavir"}}, "note": "“And” between values parts separate entries of the source, which are not always exact repeats. Equal entries are not always repeated. Structures can show the parent of a compound that is named as a salt. Where two headings read alike, the source gives them in different places.", "data": [{"smiles": "Cc1c(O)cccc1C(=O)N[C@@H](CSc1ccccc1)[C@H](O)CN1C[C@H]2CCCC[C@H]2C[C@H]1C(=O)NC(C)(C)CO", "note": "[M8, hydroxyl-tert-butylamide]", "values": [{"measurement": "Detected in maternal plasma samples", "setting": "[1]", "result": 10}, {"measurement": "Detected in cord plasma samples", "setting": "[1]", "result": 3}, {"measurement": "Cmin geometric mean ratio 3rd trimester/postpartum", "setting": "[2]; [7]", "result": "0.78 (0.40–1.26)"}, {"measurement": "M8/NFV AUC ratio", "setting": "[2]; [8]", "result": "0.11 (0.08–0.22)"}, {"measurement": "Cmax", "setting": "[2]; [8]", "result": "0.66 (0.48–1.12) μg/mL"}, {"measurement": "Cmin", "setting": "[2]; [8]", "result": "0.11 (0.05–0.15) μg/mL"}, {"measurement": "Cmax", "setting": "[2]; [9]", "result": "1.20 (1.07–1.71) μg/mL"}, {"measurement": "Cmin", "setting": "[2]; [9]", "result": "0.14 (0.04–0.21) μg/mL"}, {"measurement": "M8/NFV AUC ratio", "setting": "[2]; [9]", "result": "0.30 (0.17–0.35)"}]}, {"smiles": "Cc1c(O)cccc1C(=O)N[C@@H](CSc1ccccc1)[C@H](O)CN1C[C@H]2CCCC[C@H]2C[C@H]1C(=O)NC(C)(C)C", "note": "[NFV, Nelfinavir mesylate]", "values": [{"measurement": "Stability in plasma", "setting": "[3]", "result": "stable"}, {"measurement": "Grade 3–4 adverse events treatment-related", "setting": "[4]; 18 patients", "result": "none were determined to be treatment-related"}, {"measurement": "Safety concerns", "setting": "[4]; increased dose 1875 mg twice daily in third trimester", "result": "No major safety concerns were noted"}, {"measurement": "Detected in maternal plasma samples", "setting": "[1]", "result": "13 out of 15"}, {"measurement": "Detected in cord plasma samples", "setting": "[1]", "result": "10 out of 15"}, {"measurement": "Activity against HIV", "setting": "HIV", "result": "moderately potent activity"}, {"measurement": "Subjects meeting the AUC target during the 3rd trimester", "setting": "[5]; in vivo, 1250 mg", "result": 56, "unit": "%"}, {"measurement": "Placental crossing", "setting": "[5]; in vivo", "result": "crossed the placenta poorly"}, {"measurement": "10th percentile AUC0–12 (target AUC)", "setting": "[5]; non-pregnant historical controls", "result": 18500, "unit": "ng·h/mL"}, {"measurement": "AUC0–12 geometric mean ratio 3rd trimester/postpartum", "setting": "[2]; [7]", "result": "0.98 (0.71–1.35)"}, {"measurement": "Cl/F geometric mean ratio 3rd trimester/postpartum", "setting": "[2]; [7]", "result": "1.54 (1.12–2.11)"}, {"measurement": "Cmax geometric mean ratio 3rd trimester/postpartum", "setting": "[2]; [7]", "result": "1.06 (0.85–1.34)"}, {"measurement": "Cmin geometric mean ratio 3rd trimester/postpartum", "setting": "[2]; [7]", "result": "0.90 (0.71–1.16)"}, {"measurement": "AUC0–12 geometric mean ratio 3rd trimester/postpartum", "setting": "[2]; [10]", "result": 0.98}, {"measurement": "Cl/F geometric mean ratio 3rd trimester/postpartum", "setting": "[2]; [10]", "result": 1.54}, {"measurement": "Participants with AUC0–12 above target (18.5 μg h/mL)", "setting": "[2]; 3rd trimester, 1875 mg twice daily, 15 of 18", "result": 83, "unit": "%"}, {"measurement": "Cl/F", "setting": "[2]; [8]", "result": "54.9 (40.4–68.9) L/h"}, {"measurement": "AUC(0-t)", "setting": "[2]; female, human, 1250 mg", "result": "33500 ng·h/mL and 58.9 µM·h"}, {"measurement": "Cmax", "setting": "[2]; female, human, 1250 mg", "result": 5000, "unit": "ng/mL"}, {"measurement": "AUC(0-t)", "setting": "[2]; female, human, 1875 mg", "result": "34200 ng·h/mL and 60.2 µM·h"}, {"measurement": "Patients with increased Cl/F during 3rd trimester compared to the postpartum period", "setting": "[2]; number of pregnant patients", "result": "11 out of 18"}, {"measurement": "Cmin", "setting": "[2]; [8]", "result": "0.47 (0.35–1.33) μg/mL"}, {"measurement": "Cmin", "setting": "[2]; [9]", "result": "0.52 (0.22–0.80) μg/mL"}, {"measurement": "Participants with AUC0–12 above target (18.5 μg h/mL)", "setting": "[2]; postpartum, 1250mg twice daily, 14 of 16", "result": 88, "unit": "%"}, {"measurement": "Cl/F", "setting": "[2]; [9]", "result": "37.4 (28.7–43.7) L/h"}]}, {"smiles": "CC(C)CN(C[C@@H](O)[C@H](Cc1ccccc1)NC(=O)O[C@H]1CO[C@H]2OCC[C@H]21)S(=O)(=O)c1ccc(N)cc1", "note": "[darunavir]", "values": [{"measurement": "AUC and Cmax in pregnancy", "setting": "[6]; standard dosing", "result": "substantially decreased"}]}, {"smiles": "Cc1cc(C#N)cc(C)c1Oc1nc(Nc2ccc(C#N)cc2)nc(N)c1Br", "note": "[etravirine]", "values": [{"measurement": "Exposure during pregnancy", "setting": "[6]", "result": "increased"}]}]}
